Key:
[1] = Retention time of the compound by LC-MS/MS method; format: physicochemical
[2] = Ratio of human recombinant CYP2C8-mediated unbound intrinsic clearance to human recombinant CYP3A5-mediated unbound intrinsic clearance; format: ADME; settings: recombinant enzyme
[3] = Ratio of human recombinant CYP2C8-mediated unbound intrinsic clearance to human recombinant CYP3A4-mediated unbound intrinsic clearance; format: ADME; settings: recombinant enzyme
Homo sapiens [4] = organism: Homo sapiens; experiment: Unbound intrinsic clearance in human hepatic S9 fraction assessed as ketoconazole-mediated inhibition of 3'-hydroxy repaglinide intrinsic clearance at 0.5 to 150 uM by LC-MS/MS method
Cytochrome P450 2C8 = biological target: T1, Cytochrome P450 2C8 (Homo sapiens, UniProt P10632); experiment: Drug metabolism assessed as human recombinant CYP2C8-mediated metabolite formation at 0.5 to 150 uM by LC-MS/MS method; format: ADME; settings: recombinant enzyme
T1 sequence (P10632 whole entry): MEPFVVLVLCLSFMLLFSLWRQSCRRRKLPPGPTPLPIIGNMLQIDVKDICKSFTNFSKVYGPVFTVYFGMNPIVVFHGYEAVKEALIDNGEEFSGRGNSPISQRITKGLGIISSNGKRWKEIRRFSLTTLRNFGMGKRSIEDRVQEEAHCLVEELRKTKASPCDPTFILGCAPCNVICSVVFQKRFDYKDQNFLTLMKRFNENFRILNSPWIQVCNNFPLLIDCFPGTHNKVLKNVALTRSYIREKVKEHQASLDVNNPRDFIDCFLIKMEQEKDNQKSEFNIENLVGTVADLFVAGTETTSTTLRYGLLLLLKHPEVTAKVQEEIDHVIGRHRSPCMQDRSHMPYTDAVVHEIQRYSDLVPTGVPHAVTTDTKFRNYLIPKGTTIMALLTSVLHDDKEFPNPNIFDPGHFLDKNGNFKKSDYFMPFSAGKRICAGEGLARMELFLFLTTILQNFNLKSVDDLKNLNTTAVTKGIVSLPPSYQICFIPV
In short: (§1)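 Recombinant P450 (CYP2C8 50, CYP3A4 30, CYP3A5 100; units not given) incubated 10 min at 37°C with repaglinide (8 concentrations, 0.5–150 μM) in 0.1 M phosphate pH 7.4, 10 mM MgCl2, NADPH-regenerating system (1 mM NADP+, isocitrate/isocitrate dehydrogenase). Quenched with ice-cold methanol plus indomethacin internal standard. M1, M2, M4 quantified by LC-MS/MS against authentic standards. Michaelis-Menten fit; mean ± SD, n=3.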

Cytochrome P450 3A5 = Cytochrome P450 3A5 (Homo sapiens, UniProt P20815); experiment: Drug metabolism assessed as human recombinant CYP3A5-mediated metabolite formation at 0.5 to 150 uM by LC-MS/MS method; format: ADME; settings: recombinant enzyme; in short: as §1
[5] = Unbound intrinsic clearance in human hepatic S9 fraction assessed as 10 uM disulfiram-mediated inhibition of 2-despiperidyl-2-(5-carboxypentylamine) repaglinide formation at 0.5 to 150 uM by LC-MS/MS method; format: tissue-based, Liver; settings: s9, 150 µM
Cytochrome P450 3A4 = Cytochrome P450 3A4 (Homo sapiens, UniProt P08684); experiment: Drug metabolism assessed as human recombinant CYP3A4-mediated metabolite formation at 0.5 to 150 uM by LC-MS/MS method; format: ADME; settings: recombinant enzyme; in short: as §1
[6] = Unbound intrinsic clearance in human hepatic S9 fraction assessed as IC50 for disulfiram-mediated inhibition of 2-despiperidyl-2-(5-carboxypentylamine) repaglinide formation at 10, 25 and 50 uM by LC-MS/MS method
[7] = Ratio of human recombinant CYP3A4-mediated unbound intrinsic clearance to human recombinant CYP3A5-mediated unbound intrinsic clearance; format: ADME; settings: recombinant enzyme
[8] = Ratio of human recombinant CYP3A4-mediated unbound intrinsic clearance to human recombinant CYP2C8-mediated unbound intrinsic clearance; format: ADME; settings: recombinant enzyme
Homo sapiens [9] = organism: Homo sapiens; experiment: Unbound intrinsic clearance in human hepatic S9 fraction assessed as gemfibrozil glucuronide-mediated inhibition of 2-despiperidyl-2-amino repaglinide intrinsic clearance at 0.5 to 150 uM by LC-MS/MS method
[10] = substrate: CCOc1cc(CC(=O)N[C@@H](CC(C)C)c2ccccc2N2CCCCC2)ccc1C(=O)O; experiment: Activity of human recombinant CYP3A5 expressed in insect cells assessed as enzyme-mediated 3'-hydroxy repaglinide formation per picomole of protein at 0.5 to 150 uM by LC-MS/MS method; format: ADME; in short: as §1
[11] = substrate: CCOc1cc(CC(=O)N[C@@H](CC(C)C)c2ccccc2N2CCCCC2)ccc1C(=O)O; experiment: Activity of human recombinant CYP3A5 expressed in insect cells assessed as enzyme-mediated 2-despiperidyl-2-amino repaglinide formation per picomole of protein at 0.5 to 150 uM by LC-MS/MS method; format: ADME; in short: as §1
[12] = substrate: CCOc1cc(CC(=O)N[C@@H](CC(C)C)c2ccccc2N2CCCCC2)ccc1C(=O)O; experiment: Activity of human recombinant CYP3A5 expressed in insect cells assessed as enzyme-mediated 2-despiperidyl-2-amino repaglinide formation by LC-MS/MS method; format: ADME; in short: as §1
[13] = substrate: CCOc1cc(CC(=O)N[C@@H](CC(C)C)c2ccccc2N2CCCCC2)ccc1C(=O)O; experiment: Activity of human recombinant CYP2C8 expressed in insect cells assessed as enzyme-mediated 3'-hydroxy repaglinide formation per picomole of protein at 0.5 to 150 uM by LC-MS/MS method; format: ADME; in short: as §1
[14] = substrate: CCOc1cc(CC(=O)N[C@@H](CC(C)C)c2ccccc2N2CCCCC2)ccc1C(=O)O; experiment: Activity of human recombinant CYP2C8 expressed in insect cells assessed as enzyme-mediated 3'-hydroxy repaglinide formation by LC-MS/MS method; format: ADME; in short: as §1
[15] = substrate: CCOc1cc(CC(=O)N[C@@H](CC(C)C)c2ccccc2N2CCCCC2)ccc1C(=O)O; experiment: Activity of human recombinant CYP2C8 expressed in insect cells assessed as enzyme-mediated 2-despiperidyl-2-amino repaglinide formation per picomole of protein at 0.5 to 150 uM by LC-MS/MS method; format: ADME; in short: as §1
[16] = substrate: CCOc1cc(CC(=O)N[C@@H](CC(C)C)c2ccccc2N2CCCCC2)ccc1C(=O)O; experiment: Activity of human recombinant CYP2C8 expressed in insect cells assessed as enzyme-mediated 2-despiperidyl-2-amino repaglinide formation by LC-MS/MS method; format: ADME; in short: as §1

Chain of Cytochrome P450 3A4 (P08684 whole entry): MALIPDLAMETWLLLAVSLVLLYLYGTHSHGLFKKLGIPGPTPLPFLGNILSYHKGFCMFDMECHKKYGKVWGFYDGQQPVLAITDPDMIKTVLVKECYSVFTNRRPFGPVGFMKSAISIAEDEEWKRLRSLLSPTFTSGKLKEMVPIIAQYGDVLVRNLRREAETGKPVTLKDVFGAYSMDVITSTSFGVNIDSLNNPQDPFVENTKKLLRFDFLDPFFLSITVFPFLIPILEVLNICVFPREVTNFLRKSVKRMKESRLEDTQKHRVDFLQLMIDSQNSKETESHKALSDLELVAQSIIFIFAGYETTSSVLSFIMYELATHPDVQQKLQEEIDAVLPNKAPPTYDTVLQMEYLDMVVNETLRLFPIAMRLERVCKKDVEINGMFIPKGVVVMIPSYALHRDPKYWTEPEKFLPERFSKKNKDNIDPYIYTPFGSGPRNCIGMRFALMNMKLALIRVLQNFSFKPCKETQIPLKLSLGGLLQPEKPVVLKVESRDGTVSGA

`CCOc1cc(CC(=O)N[C@@H](CC(C)C)c2ccccc2N2CCCC(O)C2)ccc1C(=O)O` (stereo partly drawn) gave a Retention_time [1] of 2.9 min, a Ratio [2] of 360 and a Ratio [3] of 35. The “inhibition (INH)” value (Homo sapiens [4]) was < 30%.

With `CCOc1cc(CC(=O)N[C@@H](CC(C)C)c2ccccc2NCCCCC(=O)O)ccc1C(=O)O` the Retention_time [1] was 2.8 min, the Drug metabolism (Cytochrome P450 2C8) was < 1 nM and the Drug metabolism (Cytochrome P450 3A5) was < 1 nM. The “inhibition (INH)” value [5] was 89%, the Drug metabolism (Cytochrome P450 3A4) was < 1 nM and the IC50 [6] was 1200 nM.

Molecule `CCOc1cc(CC(=O)N[C@@H](CC(C)C)c2ccccc2N2CCCCC2)ccc1C(=O)O[C@@H]1O[C@H](C(=O)O)[C@@H](O)[C@H](O)[C@H]1O` has a Retention_time [1] of 3.4 min.

`CCOc1cc(CC(=O)N[C@@H](CC(C)C)c2ccccc2N)ccc1C(=O)O` showed a Retention_time [1] of 2.7 min, a Ratio [7] of 85 and a Ratio [8] of 32. The “inhibition (INH)” value (Homo sapiens [9]) was < 30%.

Work on `COc1ccc2c(c1)c(CC(=O)O)c(C)n2C(=O)c1ccc(Cl)cc1` [INDOMETHACIN] yielded a Retention_time [1] of 3 min.

B1: Cytochrome P450 3A5 (Homo sapiens) (protein)
chain: MDLIPNLAVETWLLLAVSLVLLYLYGTRTHGLFKRLGIPGPTPLPLLGNVLSYRQGLWKFDTECYKKYGKMWGTYEGQLPVLAITDPDVIRTVLVKECYSVFTNRRSLGPVGFMKSAISLAEDEEWKRIRSLLSPTFTSGKLKEMFPIIAQYGDVLVRNLRREAEKGKPVTLKDIFGAYSMDVITGTSFGVNIDSLNNPQDPFVESTKKFLKFGFLDPLFLSIILFPFLTPVFEALNVSLFPKDTINFLSKSVNRMKKSRLNDKQKHRLDFLQLMIDSQNSKETESHKALSDLELAAQSIIFIFAGYETTSSVLSFTLYELATHPDVQQKLQKEIDAVLPNKAPPTYDAVVQMEYLDMVVNETLRLFPVAIRLERTCKKDVEINGVFIPKGSMVVIPTYALHHDPKYWTEPEEFRPERFSKKKDSIDPYIYTPFGTGPRNCIGMRFALMNMKLALIRVLQNFSFKPCKETQIPLKLDTQGLLQPEKPIVLKVDSRDGTLSGE
B1 gave a kcat [10] of 0.000833 s⁻¹, a kcat [11] of 0.00133 s⁻¹ and a Km [12] of 66 µM.

B2: Cytochrome P450 2C8 (Homo sapiens) (protein)
chain: MEPFVVLVLCLSFMLLFSLWRQSCRRRKLPPGPTPLPIIGNMLQIDVKDICKSFTNFSKVYGPVFTVYFGMNPIVVFHGYEAVKEALIDNGEEFSGRGNSPISQRITKGLGIISSNGKRWKEIRRFSLTTLRNFGMGKRSIEDRVQEEAHCLVEELRKTKASPCDPTFILGCAPCNVICSVVFQKRFDYKDQNFLTLMKRFNENFRILNSPWIQVCNNFPLLIDCFPGTHNKVLKNVALTRSYIREKVKEHQASLDVNNPRDFIDCFLIKMEQEKDNQKSEFNIENLVGTVADLFVAGTETTSTTLRYGLLLLLKHPEVTAKVQEEIDHVIGRHRSPCMQDRSHMPYTDAVVHEIQRYSDLVPTGVPHAVTTDTKFRNYLIPKGTTIMALLTSVLHDDKEFPNPNIFDPGHFLDKNGNFKKSDYFMPFSAGKRICAGEGLARMELFLFLTTILQNFNLKSVDDLKNLNTTAVTKGIVSLPPSYQICFIPV
With B2 the kcat [13] was 0.00583 s⁻¹, the Km [14] was 5.7 µM and the kcat [15] was 0.00133 s⁻¹. It also gave a Km [16] of 25 µM.
